HCV core dimer – inhibitors of HCV core protein dimerization, primary screen, biochemical, TR-FRET, high-throughput; TR-FRET GST/Flag-core106 dimerization, 1536-well; inhibition, % at 5 µM; hit rate 0.33% among 300,000;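 active = inhibition above the mean of all tested compounds plus 3 SD, set per screening campaign, cut at about 45% in these data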
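System: GST-tagged and Flag-tagged HCV core protein residues 1-106 / Input: core106 proteins, GST 13.5 nM and Flag 17 nM / Buffer or medium: KF-containing HEPES buffer, pH 7.45, DTT, CHAPS, BSA / Probe or stimulus: Eu-anti-GST and XL665-anti-Flag labelled anti-tag antibodies / Schedule: 4 h, 22.5 °C incubation / Technique: TR-FRET 671 and 617 nm emission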
Fh CTSL1 inh – Fasciola hepatica cathepsin L1 inhibitors, primary screen, counter-screen for PFM18AAP inhibitor project, biochemical, QFRET, fluorogenic peptide substrate | recombinant F. hepatica cathepsin L1, Z-Leu-Arg-MCA fluorescence | inhibition, % at 5.96 µM | hit rate 0.49% among 300,000 | AID 1906, 2009;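 active = inhibition above the mean of all tested compounds plus 3 SD, set per screening campaign, cut at about 17% in these data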;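 also: 0% = plate median of test compound wells and 100% = 1 µM Z-Phe-Ala-diazomethylketone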
PP1 inh – PP1-alpha phosphatase inhibitors, primary screen, counter-screen for PP5 inhibitor project, biochemical, fluorescence, OMFP substrate, single point; Serine/threonine-protein phosphatase PP1-alpha catalytic subunit (Homo sapiens), P62136; purified PP1alpha; inhibition, % at 6.7 µM; hit rate 0.9% among 320,000; AID 2235, 2010;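 active = inhibition above the mean inhibition of all tested compounds plus 3 SD, computed separately for each screening campaign, cut at about 15% in these data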
Target sequence (P62136 whole entry, looked up): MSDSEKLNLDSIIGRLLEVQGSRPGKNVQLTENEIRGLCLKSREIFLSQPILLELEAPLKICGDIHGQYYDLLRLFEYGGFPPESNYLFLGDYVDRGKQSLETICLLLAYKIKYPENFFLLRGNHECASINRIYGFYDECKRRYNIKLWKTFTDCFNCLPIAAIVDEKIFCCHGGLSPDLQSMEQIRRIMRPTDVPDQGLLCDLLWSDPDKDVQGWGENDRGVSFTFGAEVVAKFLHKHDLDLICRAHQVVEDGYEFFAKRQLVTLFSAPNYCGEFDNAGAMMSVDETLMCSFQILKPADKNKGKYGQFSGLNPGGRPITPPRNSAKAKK
NadD inh – inhibitors of S. aureus NadD, primary screen, biochemical, colorimetric, uHTS; AID 602399, 2012; hit rate 0.78% among 360,000; inhibition, % at 20 µM; purified NadD enzyme, colorimetric absorbance read-out; in the data active = inhibition above about 26%
Myeloid diff MLP – induction of myeloid progenitor differentiation, primary screen, cell-based, flow cytometry, MLPCN library; hit rate 1% among 360,000; calls only at 10 µM; ER-HoxA9 myeloid progenitors, lysozyme-GFP differentiation;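 active = normalized GFP-positive differentiation at or above the plate's own cutoff, the solvent-only control mean plus 3 SD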;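 also: cells exposed to compound for four days before flow analysis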
PP5 primary – PP5 phosphatase inhibitors, primary screen, biochemical, fluorescence | Serine/threonine-protein phosphatase 5 (Homo sapiens), P53041 | inhibition, % at 6.7 µM | hit rate 0.18% among 320,000 | purified PP5c, OMFP substrate fluorescence | AID 1987, 2009;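 active = inhibition above the campaign's mean inhibition across all tested compounds plus 3 SD, cut at about 9.5% in these data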;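 also: 0% = DMSO only and 100% = 100 µM cantharidin control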
Starred values were filed as active, the others as inactive; i = inactive; u = inconclusive; x = no result given; + = active, no number. An excerpt weighted towards active compounds, which were near 3.1% of everything screened.

SMILES	HCV core dimer	Fh CTSL1 inh	PP1 inh	NadD inh	Myeloid diff MLP	PP5 primary
CC(C)CC(N)c1csc(NC(=O)Nc2ccccc2C(C)C)n1 (centres undefined)	x	x	x	-1	i	x
Brc1ccc(-c2nc(N/N=C/c3cccnc3)c3ccccc3n2)cc1	6	3	-2	-6	+	2
CCN1C(=O)[C@H]2[C@H]3CN=C(SCc4ccc(OC)cc4)N3[C@@](CC)(C(=O)OC)[C@H]2C1=O	x	x	x	5	i	x
Cn1nc(-c2ccc(Cl)cc2)nc2c(=O)n(C)c(=O)nc1-2	68*	113*	37*	x	x	12*
COc1cccc(NC(=O)CSCc2nc3sc(C)c(C)c3c(=O)[nH]2)c1	x	x	x	3	i	x
COc1ccccc1CN1C(=NC(=O)CCC2CCCC2)SC2CS(=O)(=O)CC21 (centres undefined)	12	1	0	1	i	4
COc1ccc2c(c1)[nH]c1c(=O)n(/N=C/c3ccc(OC)c(CN4CCCC4)c3)cnc12	-1	1	-2	0	i	-1
O=C(c1ccc(-c2nnc(Nc3ccccc3)c3ccccc23)cc1)N1C[C@H]2C[C@H](C1)c1cccc(=O)n1C2	60*	-2	6	4	i	2
COc1ccc(-n2nc(C)cc2N)cc1	-3	-1	-5	0	i	1
O=C1C(Cl)=C(N2CCOCC2)C(=O)N1c1ccccc1Cl	-2	17	0	-7	i	0
Cc1cc(NC(=O)CSc2nnc(-c3c[nH]c4ccccc34)n2-c2ccc(Cl)cc2)no1	10	7	15*	23	i	1
Cc1ccc(S(=O)(=O)NCC(=O)NNC(=O)c2ccccc2Cl)cc1C	x	x	x	-9	i	x
CN(CC(=O)Nc1ccc(F)c(F)c1F)C(=O)CCc1nc2sc3c(c2c(=O)[nH]1)CCCC3	15	0	4	2	i	-1
CCCCCCCCN1N=N[C@H]2[C@H]1[C@@H]1C[C@H]2N(C(=O)OC(C)(C)C)O1	x	x	x	0	i	x
O=C(Nc1nc(-c2ccccn2)cs1)c1cc(Cl)ccc1[N+](=O)[O-]	15	2	16*	24	u	0
C#CCOCCOCCOCCNc1nc(N2CCN(C(=O)C([C@@H](C)CC)n3cc(C(N)CC(C)C)nn3)CC2)nc(N2CCN(C(=O)[C@H](CCC(=O)O)n3cc(C(N)Cc4ccc(O)cc4)nn3)CC2)n1 (some centres undefined)	1	1	4	2	i	1
Cc1nc(Cc2nnc(SCC(=O)N3CCN(c4ccc(O)cc4)CC3)o2)cs1	x	x	-4	1	+	-1
COc1ccccc1CNS(=O)(=O)c1ccc2c(c1)CC(C)N2C(=O)C1CCC1 (centres undefined)	6	-5	-1	-3	i	-2
CC(C)CC(OC(=O)c1cccs1)C(=O)NCc1ccco1 (centres undefined)	49*	3	-1	21	i	0
CCCNC(=O)Cn1c(=O)/c(=C/c2ccc(-c3cccc([N+](=O)[O-])c3)o2)s/c1=C\C(=O)C(C)(C)C	x	x	x	18	+	x
Cc1ccc(Cn2c(SCC(=O)Nc3cc(C)on3)nc3ccccc3c2=O)cc1	62*	3	1	-1	i	1
O=C(N/N=C/c1cccnc1)c1cccc(S(=O)(=O)Nc2cccc(Cl)c2)c1	-16	3	-3	0	i	1
Cc1ccc(-c2ccc(SCC(=O)c3ccccc3)nn2)cc1	6	-1	2	1	i	1
CCOC(=O)C1=C(Cc2ccc(OC)cc2)C(=O)c2ccccc2C1=O	x	x	x	-9	+	x
CN(C)CCCNC(=O)CC(c1ccc(F)cc1)c1ccco1 (centres undefined)	-5	3	-5	2	i	1
SMILES	HCV core dimer	Fh CTSL1 inh	PP1 inh	NadD inh	Myeloid diff MLP	PP5 primary
Nc1c(C(=O)Nc2nccs2)sc2nc(-c3cccs3)cc(C(F)(F)F)c12	13	-3	6	8	+	3
CCc1nc2ccc(C(=O)NCc3ccc(OC)cc3)cn2c1N(CC)CCN(C)C	x	x	x	-5	i	x
CC1=C(C(=O)N2CCCCCC2)CC(CC(=O)NC(c2ccccc2)c2ccccc2)C(=O)N1Cc1ccccc1 (centres undefined)	x	x	x	-4	i	x
Oc1cccc(Nc2ccccc2)c1	x	x	-3	-1	i	1
COc1ccc(NC(=O)c2cc3sccc3n2Cc2ccc(F)cc2)cc1OC	2	0	2	-1	i	4
COc1ccc(C)c2sc(N(CCCN(C)C)C(=O)c3ccc(S(=O)(=O)N4CCc5ccccc5C4)cc3)nc12	-2	2	5	10	x	2
O=C(N/N=C/c1ccc([N+](=O)[O-])o1)C1CCCC1	4	-1	-4	-3	x	3
Nc1c(C(=O)Nc2ccccc2Cl)nnn1-c1ccc2c(c1)OCCO2	2	7	2	-9	i	0
COc1ccc(CNCCNC(=O)c2nonc2N)cc1OC	0	1	2	2	+	3
COc1ccc2cc1Oc1ccc(cc1)CC1c3c(cc(OC)c4c3Oc3cc5c(cc3O4)CCNC5C2)CCN1C (centres undefined)	-1	2	1	16	+	4
C=CCS/C(N)=N\N=C\c1c(O)ccc2ccccc12	-4	22*	2	-3	i	4
CC(C)(C)OC(=O)C[C@H]1C/C=C\C[C@@H](CC(=O)N[C@@H](CO)Cc2ccccc2)C(=O)NC[C@H](c2ccccc2)OC1=O	x	x	x	-3	i	x
CCc1nc2ccc(C(=O)Nc3cccc(NS(C)(=O)=O)c3)cn2c1N(C=O)CCC(C)C	x	x	x	-2	+	x
CCOC(=O)N1CCN(c2cc(NCCC(=O)O)c3c4c(onc24)-c2ccccc2C3=O)CC1	-60	21*	7	15	i	5
O=S1(=O)c2ccccc2N=NN1Cc1ccc(Cl)cc1	47*	-1	1	12	i	6
NC(=O)CC(NC(=O)Cc1cccc2ccccc12)c1ccc(N2CCC(N3CCCC3)CC2)c([N+](=O)[O-])c1 (centres undefined)	-12	-7	3	-8	i	1
COc1cc(/C=C/C(=O)O)cc(S(=O)(=O)Nc2ccccc2Oc2ccccc2)c1OC	-1	21*	-2	-6	i	-1
C=CCn1c(SCC(=O)Nc2cc(C)on2)nc2sc3c(c2c1=O)CCCC3	2	0	-2	0	i	0
CC[C@]12c3[nH]c4cc(CCC(=O)N(C)C)ccc4c3CCN1C(=O)[C@@H](CC(=O)NC(C)(C)C)C[C@@H]2C(=O)N1CCN(C(=O)C2CC2)CC1	x	x	x	1	i	x
O=C(O)c1ccc(Cl)cc1Nc1nc2cc(Cl)ccc2o1	1	-2	8	-1	i	6

Bioassay records as filed in PubChem BioAssay.
